In ChEMBL document CHEMBL1649147, “Antistaphylococcal activity of dihydrophthalazine antifolates, a family of novel antibacterial drugs” (2009):
Converted amounts (≈) assume the structure as drawn.

Key:
[1] = system: Staphylococcus epidermidis; assay: Antibacterial activity against methicillin-resistant coagulase-negative Staphylococcus epidermidis 197 after 50 passages by agar dilution method; type: functional
Procedure, shortened: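 Daily serial passage for up to 50 days at 35°C for 24 h in 1 ml MHB. Each transfer used 10 µl from the tube nearest the MIC (1–2 dilutions below) with the same turbidity as the drug-free control. MICs were measured by agar dilution, with changes given as log2 steps.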

Staphylococcus aureus [2] = assay: Antibacterial activity against methicillin-susceptible Staphylococcus aureus by agar dilution method; type: functional
Procedure, shortened: (§1)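 Agar dilution on Mueller-Hinton agar per CLSI guidelines. S. aureus ATCC 29213 and E. faecalis ATCC 29212 were run with each set, and test MICs were accepted only when the control strains fell within acceptable ranges.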

Staphylococcus aureus [3] = assay: Antibacterial activity against methicillin-resistant Staphylococcus aureus by agar dilution method; type: functional; procedure, shortened: as §1
Staphylococcus aureus [4] = assay: Antibacterial activity against Tmp-susceptible Staphylococcus aureus by agar dilution method; type: functional
Procedure, shortened: (§2)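 MICs by agar dilution on Mueller-Hinton agar following CLSI guidelines. S. aureus ATCC 29213 and E. faecalis ATCC 29212 were run as quality controls with each set, and test-strain MICs were kept only if control MICs fell within acceptable ranges.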

Staphylococcus aureus [5] = assay: Antibacterial activity against Tmp-resistant Staphylococcus aureus by agar dilution method; type: functional; procedure, shortened: as §2
Staphylococcus aureus [6] = assay: Antibacterial activity against Tmp-susceptible coagulase-negative Staphylococcus aureus by agar dilution method; type: functional; procedure, shortened: as §2
Staphylococcus aureus [7] = assay: Antibacterial activity against methicillin-susceptible Staphylococcus aureus ATCC 29213 by broth macrodilution method; type: functional; conditions: ATCC29213
Staphylococcus aureus [8] = assay: Antibacterial activity against methicillin-susceptible Staphylococcus aureus 505 by broth macrodilution method; type: functional
Staphylococcus aureus [9] = assay: Antibacterial activity against methicillin-resistant Staphylococcus aureus ATCC 43300 by broth macrodilution method; type: functional; conditions: ATCC43300
Staphylococcus aureus [10] = assay: Antibacterial activity against methicillin-resistant Staphylococcus aureus 145 by broth macrodilution method; type: functional
Staphylococcus aureus [11] = assay: Antibacterial activity against methicillin-resistant Staphylococcus aureus 507 by broth macrodilution method; type: functional
Staphylococcus aureus [12] = assay: Antibacterial activity against vancomycin-resistant Staphylococcus aureus VRS1 by broth macrodilution method; type: functional
Procedure, shortened: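 Michigan VRSA strain, one of 12 staphylococci later used in time-kill studies. MIC was determined by broth macrodilution and reported in μg/ml.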

[13] = system: Staphylococcus epidermidis; assay: Antibacterial activity against methicillin-susceptible coagulase-negative Staphylococcus epidermidis 051 by broth macrodilution method; type: functional
[14] = system: Staphylococcus epidermidis; assay: Antibacterial activity against methicillin-susceptible coagulase-negative Staphylococcus epidermidis 057 by broth macrodilution method; type: functional
[15] = system: Staphylococcus epidermidis; assay: Antibacterial activity against methicillin-resistant coagulase-negative Staphylococcus epidermidis 074 by broth macrodilution method; type: functional
[16] = system: Staphylococcus epidermidis; assay: Antibacterial activity against methicillin-resistant coagulase-negative Staphylococcus epidermidis 197 by broth macrodilution method; type: functional
[17] = system: Staphylococcus epidermidis; assay: Antibacterial activity against methicillin-resistant coagulase-negative Staphylococcus epidermidis 225 by broth macrodilution method; type: functional
[18] = system: Staphylococcus epidermidis; assay: Antibacterial activity against methicillin-resistant coagulase-negative Staphylococcus epidermidis 345 by broth macrodilution method; type: functional
Staphylococcus aureus [19] = assay: Antibacterial activity against methicillin-susceptible, vancomycin-intermediate Staphylococcus aureus 505 by broth macrodilution method; type: functional
Staphylococcus aureus [20] = assay: Antibacterial activity against methicillin-resistant and vancomycin-resistant Staphylococcus aureus VRS1 by agar dilution method; type: functional; procedure, shortened: as §1
[21] = system: Staphylococcus epidermidis; assay: Antibacterial activity against methicillin-resistant, Linezolid non-susceptible coagulase-negative Staphylococcus epidermidis 345 by agar dilution method; type: functional
[22] = system: Staphylococcus epidermidis; assay: Antibacterial activity against methicillin-resistant, vancomycin-intermediate coagulase-negative Staphylococcus epidermidis 225 by agar dilution method; type: functional; procedure, shortened: as §1
Staphylococcus aureus [23] = assay: microbe, parasite or virus in culture; conditions: ATCC29213
Staphylococcus aureus [24] = assay: microbe, parasite or virus in culture; conditions: 505
Staphylococcus aureus [25] = assay: microbe, parasite or virus in culture; conditions: ATCC43300
[26] = system: coagulase-negative staphylococci; assay: Antibacterial activity against Tmp-resistant coagulase-negative staphylococci by agar dilution method
[27] = system: coagulase-negative staphylococci; assay: Antibacterial activity against Tmp-susceptible coagulase-negative staphylococci by agar dilution method
[28] = system: coagulase-negative staphylococci; assay: Antibacterial activity against methicillin-resistant coagulase-negative staphylococci by agar dilution method
[29] = system: coagulase-negative staphylococci; assay: Antibacterial activity against methicillin-susceptible coagulase-negative staphylococci by agar dilution method

With `COc1cc(Cc2cnc(N)nc2N)cc(OC)c1OC` [TRIMETHOPRIM] the MIC [1] was 64 µg/mL (≈ 220 µM), the MIC50 (Staphylococcus aureus [2]) was 0.5 µg/mL (≈ 1.72 µM) and the MIC90 (Staphylococcus aureus [2]) was over 128 µg/mL. The MIC (Staphylococcus aureus [3]) was at most 0.008 µg/mL, the MIC50 (Staphylococcus aureus [3]) was 0.5 µg/mL (≈ 1.72 µM) and the MIC50 (Staphylococcus aureus [4]) was 0.5 µg/mL (≈ 1.72 µM). The MIC90 (Staphylococcus aureus [4]) was 0.5 µg/mL (≈ 1.72 µM), the MIC (Staphylococcus aureus [5]) was 32 µg/mL (≈ 110 µM) and the MIC50 (Staphylococcus aureus [5]) was over 128 µg/mL. It also gave an MIC (Staphylococcus aureus [6]) of 0.03 µg/mL (≈ 0.103 µM), an MIC (Staphylococcus aureus [7]) of 1 µg/mL (≈ 3.44 µM) and an MIC (Staphylococcus aureus [8]) of 1 µg/mL (≈ 3.44 µM). The MIC (Staphylococcus aureus [9]) was 1 µg/mL (≈ 3.44 µM), the MIC (Staphylococcus aureus [10]) was over 128 µg/mL and the MIC (Staphylococcus aureus [11]) was 128 µg/mL (≈ 441 µM). The MIC (Staphylococcus aureus [12]) was over 128 µg/mL, the MIC [13] was 128 µg/mL (≈ 441 µM) and the MIC [14] was 128 µg/mL (≈ 441 µM). It also gave an MIC [15] of 4 µg/mL (≈ 13.8 µM), an MIC [16] of 0.5 µg/mL (≈ 1.72 µM) and an MIC [17] of over 128 µg/mL. For the same compound, the MIC [18] was over 128 µg/mL, the MIC (Staphylococcus aureus [19]) was 1 µg/mL (≈ 3.44 µM) and the MIC (Staphylococcus aureus [20]) was over 128 µg/mL. The MIC [21] was over 128 µg/mL, the MIC [22] was over 128 µg/mL and the MIC (Staphylococcus aureus [23]) was over 128 µg/mL. It also gave an MIC (Staphylococcus aureus [24]) of over 128 µg/mL, an MIC (Staphylococcus aureus [25]) of over 128 µg/mL and an MIC50 [26] of over 128 µg/mL. For the same compound, the MIC50 [27] was 0.25 µg/mL (≈ 0.861 µM), the MIC90 [27] was 2 µg/mL (≈ 6.89 µM) and the MIC50 [28] was 128 µg/mL (≈ 441 µM). The MIC90 [29] was 64 µg/mL (≈ 220 µM).
